Screens (PubChem)
FN deposition inh: inhibitors of fibronectin matrix deposition, primary screen, AH1F cells, Alexa488-fibronectin fluorescence, plate reader. AH1F fibroblasts, overnight. inhibition, % at 12.6 µM. 350,000 tested, 0.086% active;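 active = mean inhibition across replicates of 30% or more, regardless of how many single replicates reach that level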;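 note: positive control wells lacked labelled fibronectin entirely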
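Material – AH1F fibroblast monolayer, labelled fibronectin deposition · Reagent – labelled fibronectin 24 nM · Timing – 1 h adhesion, overnight exposure · Measured by – fluorescence at 485 nm excitation, 525 nm emission · Read-out – inhibition of fibronectin deposition signal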
XiGFP reactiv: activators of inactive X chromosome reactivation, primary screen, imaging, XiGFP fibroblasts, GFP high-content imaging, set 2; XiGFP mouse fibroblasts, % GFP-positive cells imaging, 3 d; cells co-treated with 5-aza-dC sensitizer; scaled so ellipticine positive control = 100%; activation, % at 7.58 µM; 360,000 tested, 0.055% active;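 active = mean normalized replicate activation at least 10% and every replicate at or above 10%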;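 note: 0% = median of on-plate neutral control wells and 100% = ellipticine 6 µM median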
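System: 68-5-11 XiGFP fibroblast line; Timing: 3 days compound exposure; Compound dosing: one concentration, pinned; Benchmarks: positive control ellipticine, 6 µM final; Buffer or medium: DMEM containing 5-aza-dC.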
LGR2 inh: inhibitors of bursicon-induced LGR2 CRE-luciferase signal, primary screen, cell-based, HEK293, CRE-luciferase reporter, bursicon stimulation | AID 720647, 2013 | 380,000 tested, 0.35% active | inhibition, % at 9.99 µM | bursicon-stimulated, 4 h;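 active = drop in luminescence signal, shown as inhibition above about 50% in the replicate tests, limit read from the data, passing the limit was not always enough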;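 note: agonist challenge used bursicon conditioned medium at about half maximal strength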
TWEAK Fn14 block: inhibitors of TWEAK-Fn14 signaling, primary screen, luciferase reporter cells, uHTS; inhibition, % at 10 µM; TWEAK-stimulated Fn14 reporter cells, luciferase luminescence, 8 h; 360,000 tested, 2% active; in the data active = inhibition above about 50%
EWS-Fli inh: EWS/Fli-driven NR0B1 reporter inhibitors, primary screen, A673 cells, NR0B1 luciferase, luminescence, MLPCN library. viability-normalised. inhibition, % at 12.6 µM. 350,000 tested, 0.67% active;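 active = mean inhibition of at least 50% after viability correction, with every replicate also passing that limit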;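 note: firefly luciferase signal divided by Alamar Blue viability fluorescence both relative to DMSO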
TROY NFkB inh: inhibitors of TROY-driven NF-kB signaling, primary screen, Q293 LMP1-TROYcd cells, NF-kB luciferase, uHTS; Q293 LMP1-TROYcd NF-kB luciferase reporter, 4 h; inhibition, % at 10 µM; 360,000 tested, 0.98% active; AID 1347056, 2019;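 active = compounds whose plate-normalised and pattern-corrected inhibition of the luciferase reporter signal at the single screening dose is 50% or more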
Starred values were filed as active, the others as inactive; · = no result shown. The list is not random: actives were taken first. Their share in the collection is about 2.3%.

SMILES	FN deposition inh	XiGFP reactiv	LGR2 inh	TWEAK Fn14 block	EWS-Fli inh	TROY NFkB inh
O=C(OCn1ncc(Cl)c(Cl)c1=O)c1ccc(C(F)(F)F)cc1	·	·	7.5	79.0*	·	24.6
CC(C(=O)NC1CCCc2ccccc21)N1CCN(c2ccc(F)cc2)CC1 (stereo unspecified)	2.1	0.3	9.9	13.5	·	12.5
CC(C)c1ccc(-n2cccc2/C=C2/C(=N)N3C=CSC3=NC2=O)cc1	0.7	0.0	53.2*	54.8*	-7.4	42.0
Cc1nc(SCC(=O)Nc2nccs2)c(C#N)c(C)c1C	-3.5	0.1	-22.5	75.6*	71.9*	72.7*
CCOC(=O)c1cccc2c1-c1ccccc1/C2=N/O	-0.9	·	·	86.2*	·	50.3*
COc1ccc(NC(=O)Nc2ccc3c(c2)CC(=O)N([C@@H](C)CO)C[C@H](C)[C@@H](CN(C)S(=O)(=O)c2ccc(F)cc2)O3)cc1	-4.0	-1.0	-6.7	·	-1.4	·
COc1ccc(N=C(C)C2=C(O)c3ccccc3C2=O)cc1	-1.5	0.0	25.8	63.0*	·	-11.9
Cc1cc(O)cc(O)c1-c1onc(C(F)(F)F)c1-c1cscn1	·	·	·	52.1*	·	·
Cc1ccccc1-c1cnc2c(c1)C(=O)N([C@@H](C)CO)C[C@@H](C)[C@@H](CN(C)CC1CC1)O2	-1.2	-0.8	3.4	·	-10.9	·
C[C@@H]1CN([C@@H](C)CO)C(=O)c2cccc(NC(=O)c3cnccn3)c2O[C@H]1CN(C)S(=O)(=O)c1ccccc1	·	-0.4	-0.5	·	-7.6	·
C[C@H](CO)N1C[C@H](C)[C@@H](CN(C)S(=O)(=O)c2cn(C)cn2)OCCCC[C@H](C)Oc2ccc(NC(=O)Nc3ccc(C(F)(F)F)cc3)cc2C1=O	·	-0.8	9.5	·	1.3	·
O=C(COC(=O)c1ccc(Cl)c([N+](=O)[O-])c1)NC1CCCC1	0.8	0.3	-21.9	6.4	6.4	4.8
Cc1ccc(C(C)C)c(OCC(=O)c2c(O)c3ccccc3oc2=O)c1	·	·	·	14.6	·	51.2*
O=C(O)/C=C/c1cnc2ccccc2n1	11.2	-0.1	4.5	7.5	8.1	63.7*
Cc1ccccc1/C=C1\SC(=S)N(/N=C/c2cc([N+](=O)[O-])ccc2O)C1=O	-11.9	0.0	5.2	16.7	8.1	77.8*
O=C(c1ccc(S(=O)(=O)Cc2cc(F)ccc2F)c([N+](=O)[O-])c1)N1CCCCC1	5.4	0.3	14.2	62.0*	·	12.0
COc1cccc2c1C(=O)O/C2=C/c1ccc2c(c1)OCO2	-5.4	·	62.4*	62.8*	·	-10.1
Cc1cc(C(=O)Cn2ncc(Cl)c(Cl)c2=O)c(C)n1CC(F)(F)F	3.0	5.4	·	95.5*	16.9	64.2*
NCC[C@H]1CC[C@H](NC(=O)C2CCCCC2)[C@@H](CO)O1	·	-0.6	-2.2	·	-5.0	·
O=C(Nc1ccc(NC(=O)c2ccco2)nc1)c1ccccn1	-1.9	·	·	51.9*	·	-40.1
CCCC(=O)Nc1ccc2c(c1)C(=O)N(C)C[C@H](OC)[C@H](C)CN(Cc1ccccn1)[C@@H](C)CO2	-4.6	0.1	-12.5	·	-1.5	·
O=C(Nc1nc(-c2ccc(Cl)cc2)cs1)c1cccnc1	4.6	·	·	12.0	·	0.1
CO[C@@H]1CN(C)C(=O)c2cc(NC(=O)c3cccc(F)c3)ccc2OC[C@H](C)N(CC2CC2)C[C@H]1C	1.7	0.1	-1.1	·	11.3	·
C[C@H]1CN([C@@H](C)CO)C(=O)Cc2cc(NC(=O)CCCCCC(=O)Nc3ccccc3N)ccc2O[C@@H]1CN(C)Cc1ccc(-c2ccccc2)cc1	·	0.0	-16.6	·	-16.2	·
CN(C)C(=O)C[C@H]1C=C[C@H](NC(=O)C2CCOCC2)[C@@H](CO)O1	-3.1	0.0	-2.1	·	11.8	·
SMILES	FN deposition inh	XiGFP reactiv	LGR2 inh	TWEAK Fn14 block	EWS-Fli inh	TROY NFkB inh
O=C(NC[C@H]1CC[C@@H]2[C@@H](CN2C(=O)CN2CCOCC2)O1)NC1CCCCC1	·	·	·	·	-0.1	·
O=[N+]([O-])c1ccc(/C=N/NC(=S)Nc2ccc(Cl)cc2Cl)s1	-14.7	12.8*	-7.4	3.7	10.5	46.8
Cc1cccc(C(=O)O/N=C(\N)c2ccccn2)c1	6.7	0.6	100.2*	101.9*	76.8*	85.1*
CCOC(=O)c1ccc(Nc2nc(C(=O)OCC)nc3ccccc23)cc1	·	·	·	22.9	·	6.7
CC(C)(C)c1ccc(/C=N/NC(=O)c2ccccn2)cc1	-7.0	0.1	86.4*	71.0*	46.9	52.3*
CN1[C@H](C(=O)NC2CCCC2)[C@@H](CO)[C@@H]2Cn3c(ccc(/C=C/c4ccccc4)c3=O)[C@@H]21	·	0.1	-5.4	·	2.7	·
COc1ccc(S(=O)(=O)N(C)C[C@@H]2Oc3ccc(NC(=O)Nc4c(C)noc4C)cc3CC(=O)N([C@@H](C)CO)C[C@@H]2C)cc1	·	-0.9	13.2	·	-5.9	·
COc1ccc(NC(=O)c2ccc(S(=O)(=O)N(C)c3ccccc3)cc2)cc1S(=O)(=O)N1CCOCC1	0.3	0.1	9.4	10.0	-2.2	27.6
OC[C@H]1O[C@@H](n2cnc3c(Nc4ccccc4)ncnc32)[C@H](O)[C@@H]1O	-5.6	0.1	9.9	-43.4	-39.7	-23.7
Cc1nn(-c2ccccc2)c(C)c1NC(=O)COc1ccc(Br)cc1Cl	-12.6	0.0	-21.4	78.2*	·	45.8
Cc1ccc(NC(=O)c2cc(-c3cc(Cl)ccc3C)n[nH]2)cc1NS(C)(=O)=O	-11.3	0.0	-28.3	64.5*	19.4	38.1
C[C@@H]1CCCCO[C@H](CN(C)C(=O)CCCN(C)C)[C@@H](C)CN([C@H](C)CO)C(=O)c2cc(NC(=O)CCCN(C)C)ccc2O1	-21.1	0.0	10.0	·	3.1	·
C[C@H](CO)N1C[C@H](C)[C@H](CN(C)C)Oc2cc(-c3cccc(C(=O)N(C)C)c3)ccc2S1(=O)=O	·	0.8	3.4	·	-1.5	·
COc1ccc(C(=O)c2ccc(Cl)c([N+](=O)[O-])c2)cc1	3.4	3.0	5.9	20.4	48.3	22.7
COc1ccc2c3c(n(C)c2c1)[C@@H](CO)N(C(C)=O)CC31CCN(C(=O)Nc2ccc(F)cc2)CC1	·	0.4	1.8	·	20.7	·
CCOc1ccc2nc(NC(=O)c3ccoc3C)sc2c1	·	·	·	63.2*	·	31.6
COC(=O)c1sc(NC(=S)NC(=O)c2cccc(C)c2)nc1C	1.0	0.4	·	14.3	-12.4	25.7
